The IC50 is the concentration at which inhibition is half-maximal. As usually defined, the Vmax is the rate approached at saturating substrate. A word on the Km: it is the concentration of substrate that gives half-maximal velocity. Usually Ki stands for the dissociation constant of the complex between target and ligand, obtained from inhibition or displacement.

What all share (assay type): ADME
Series [1] is described as follows: Inhibition of CYP2B6 variant in human liver microsomes harboring CYP2B6*6/*6 genotype assessed as 8-hydroxyefavirenz formation using efavirenz as substrate after 15 mins by LC/MS/MS analysis. On the technique in general: Liver microsomes are a subcellular fraction often used to study metabolism.
Series [2] can be described thus: Inhibition of CYP2B6 variant in human liver microsomes harboring CYP2B6*1/*1 genotype assessed as 8-hydroxyefavirenz formation using efavirenz as substrate after 15 mins by LC/MS/MS analysis.
A short description of series [3]: Drug metabolism in human liver microsomes harboring CYP2B6*6/*6 genotype assessed as CYP2B6 variant-mediated 8-hydroxyefavirenz metabolite formation measured per mg protein after 15 mins by LC/MS/MS analysis. As to conditions: 0.25 h. In short, it runs like this: (§1)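 Genotyped human liver microsomes (5 donors per genotype), 0.25 mg/ml, with efavirenz 1–200 µM in 200 mM potassium phosphate pH 7.4. Prewarmed 5 min at 37°C, started with NADPH-regenerating system, 15 min, stopped on ice with acetonitrile. 8-hydroxyefavirenz measured by LC/MS/MS, duplicate incubations. Km and Vmax from single-site Michaelis-Menten nonlinear fit; Clint = Vmax/Km; mean ± S.D. across 5 HLMs.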

Series [4] is described as follows: Drug metabolism in microsomes expressing CYP2B6.6 (unknown origin) assessed as enzyme-mediated 8-hydroxyefavirenz metabolite formation after 15 mins by HPLC/UV system in absence of Cyt b5 coexpression. As to conditions: human, 0.25 h. Summed up: (§2)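 Microsomes with cDNA-expressed CYP2B6.1 or CYP2B6.6 plus POR, no Cyt b5 (15 pmol P450). Efavirenz 1–200 µM in 200 mM phosphate pH 7.4 with NADPH-regenerating system, 15 min at 37°C. 8-hydroxyefavirenz by HPLC, rate per pmol P450.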

Series [5] in a line: Drug metabolism in microsomes expressing CYP2B6.1 (unknown origin) assessed as enzyme-mediated 8-hydroxyefavirenz metabolite formation after 15 mins by HPLC/UV system in absence of Cyt b5 coexpression. To be noted: human, 0.25 h. In short, it runs like this: as §2
The nature of series [6]: Drug metabolism in human liver microsomes harboring CYP2B6*1/*1 genotype assessed as CYP2B6 variant-mediated 8-hydroxyefavirenz metabolite formation after 15 mins by LC/MS/MS analysis. To be noted: 0.25 h. Summed up:
as §1

The nature of series [7]: Drug metabolism in microsomes expressing CYP2B6.1 (unknown origin) assessed as enzyme-mediated 8-hydroxyefavirenz metabolite formation measured per pmol of P450 after 15 mins by HPLC/UV system in absence of Cyt b5 coexpression. As to conditions: human, 0.25 h. In short, it runs like this: as §2
A short description of series [8]: Drug metabolism in microsomes expressing CYP2B6.6 (unknown origin) assessed as enzyme-mediated 8-hydroxyefavirenz metabolite formation measured per pmol of P450 after 15 mins by HPLC/UV system in absence of Cyt b5 coexpression. To be noted: human, 0.25 h. Summed up: as §2
Series [9] can be described thus: Drug metabolism in human liver microsomes harboring CYP2B6*6/*6 genotype assessed as CYP2B6 variant-mediated 8-hydroxyefavirenz metabolite formation after 15 mins by LC/MS/MS analysis. To be noted: 0.25 h. In short, it runs like this:
as §1

Series [10] in a line: Drug metabolism in microsomes expressing CYP2B6.6 (unknown origin) assessed as enzyme-mediated 8-hydroxyefavirenz metabolite formation measured per pmol of P450 after 15 mins by HPLC/UV system in presence of Cyt b5 coexpression. To be noted: human, 0.25 h. In short, it runs like this:
(§3)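 cDNA-expressed CYP2B6.1 or CYP2B6.6 microsomes coexpressing POR and Cyt b5 (15 pmol), with efavirenz 1–200 µM, NADPH-regenerating system and pH 7.4 phosphate buffer, 15 min at 37°C. 8-hydroxyefavirenz by HPLC, rate per pmol P450. Kinetic constants from single-site Michaelis-Menten fit; three replicates, mean ± S.D.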

The nature of series [11]: Drug metabolism in human liver microsomes harboring CYP2B6*6/*6 genotype assessed as intrinsic clearance for CYP2B6 variant-mediated 8-hydroxyefavirenz metabolite formation measured per mg protein after 15 mins by LC/MS/MS analysis. To be noted: 0.25 h. In short, it runs like this: as §1
A short description of series [12]: Drug metabolism in human liver microsomes harboring CYP2B6*1/*1 genotype assessed as CYP2B6 variant-mediated 8-hydroxyefavirenz metabolite formation measured per mg protein after 15 mins by LC/MS/MS analysis. To be noted: 0.25 h. Summed up: as §1
Series [13] is described as follows: Drug metabolism in microsomes expressing CYP2B6.1 (unknown origin) assessed as enzyme-mediated 8-hydroxyefavirenz metabolite formation measured per pmol of P450 after 15 mins by HPLC/UV system in presence of Cyt b5 coexpression. As to conditions: human, 0.25 h. Summed up: as §3
The nature of series [14]: Drug metabolism in human liver microsomes harboring CYP2B6*1/*1 genotype assessed as intrinsic clearance for CYP2B6 variant-mediated 8-hydroxyefavirenz metabolite formation measured per mg protein after 15 mins by LC/MS/MS analysis. To be noted: 0.25 h. In short, it runs like this: as §1
A short description of series [15]: Drug metabolism in microsomes expressing CYP2B6.6 (unknown origin) assessed as enzyme-mediated 8-hydroxyefavirenz metabolite formation after 15 mins by HPLC/UV system in presence of Cyt b5 coexpression. As to conditions: human, 0.25 h. In short, it runs like this:
as §3

The nature of series [16]: Drug metabolism in microsomes expressing CYP2B6.1 (unknown origin) assessed as enzyme-mediated 8-hydroxyefavirenz metabolite formation after 15 mins by HPLC/UV system in presence of Cyt b5 coexpression. To be noted: human, 0.25 h. Summed up:
as §3

The nature of series [17]: Drug metabolism in human liver microsomes harboring CYP2B6*1/*6 genotype assessed as CYP2B6 variant-mediated 8-hydroxyefavirenz metabolite formation after 15 mins by LC/MS/MS analysis. To be noted: 0.25 h. In short, it runs like this:
as §1

A short description of series [18]: Drug metabolism in human liver microsomes harboring CYP2B6*1/*6 genotype assessed as CYP2B6 variant-mediated 8-hydroxyefavirenz metabolite formation measured per mg protein after 15 mins by LC/MS/MS analysis. As to conditions: 0.25 h. In short, it runs like this:
as §1

The nature of series [19]: Drug metabolism in human liver microsomes harboring CYP2B6*1/*6 genotype assessed as intrinsic clearance for CYP2B6 variant-mediated 8-hydroxyefavirenz metabolite formation measured per mg protein after 15 mins by LC/MS/MS analysis. To be noted: 0.25 h. Summed up:
as §1

Series [20] is described as follows: Inhibition of CYP2B6 variant in human liver microsomes harboring CYP2B6*1/*6 genotype assessed as 8-hydroxyefavirenz formation using efavirenz as substrate after 15 mins by LC/MS/MS analysis.

For the compound `COC(=O)[C@H](c1ccccc1Cl)N1CCc2sccc2C1` [CLOPIDOGREL], the figures for the IC50 in series [1] and in series [2] were 50 nM and 140 nM, respectively.

Turning to `O=C1Nc2ccc(Cl)cc2[C@@](C#CC2CC2)(C(F)(F)F)O1` [EFAVIRENZ], the maximum rate (Vmax) in series [3] is reported as 25 pmol/min; in series [7], 1.21 pmol/min; in [8] it was 1.61 pmol/min; in series [10] it was 0.95 pmol/min; in [12], 87.1 pmol/min; in series [13], 1.02 pmol/min. The Vmax in series [18] was found to be 100.6 pmol/min. Besides, the Michaelis-Menten constant (Km) worked out at 8.8 µM in series [4]; 3.2 µM in [5]; 11.2 µM in series [6]; 24 µM in [9]; 6.2 µM in series [15]; 3.4 µM in series [16]. The Michaelis-Menten constant (Km) in [17] is 15.2 µM. Besides, the CLH amounted to 2.4 µL/min/mg in series [11], 14.5 µL/min/mg in series [14] and 6.4 µL/min/mg in series [19].

Turning to `C[C@@H](c1ncncc1F)[C@](O)(Cn1cncn1)c1ccc(F)cc1F` [VORICONAZOLE], the IC50 in series [1] is 160 nM; in series [2], 400 nM. Further, the Ki in [20] was determined as 1550 nM.

(Values after ChEMBL document CHEMBL3526074, “Effects of the CYP2B6*6 allele on catalytic properties and inhibition of CYP2B6 in vitro: implication for the mechanism of reduced efavirenz metabolism and other CYP2B6 substrates in vivo” (Drug Metab Dispos, 2012).)
